Source: PubChem (several laboratories)
Jurkat tox 60K – cytotoxic compounds reducing Jurkat cell viability | Jurkat E6.1 viability, ATP luminescence, 48 h | inhibition, % at 4 µM | 56,000 tested, 1.2% active;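 active means inhibition above the mean inhibition of all tested compounds plus 3 SD, cut at about 28% in these data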
HEK293 NFkB inh – inhibitors of the PMA/ionomycin-induced NF-kB reporter in HEK293 cells; 62,000 tested, 0.21% active; HEK-293 NF-kB luciferase reporter, luminescence; inhibition, % at 3 µM; AID 465;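 active means inhibition above the mean of all tested compounds plus 3 SD, cut at about 40% in these data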
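System: NF-kB luciferase reporter HEK-293 cells | Replication: Single test | Control set: DMSO vs reference inhibitor | Evaluation: % inhibition | Schedule: 1 h pretreatment, 16 h stimulation, 37 °C | Probe or stimulus: PMA with ionomycin | Compound dosing: One dose, 3 µM | Detection: Luciferase luminescence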
M1 antagonist – antagonists of rat M1 muscarinic receptor. P08482. CHO-M1 cells, Fluo-4 calcium, ACh EC80 antagonist mode; active compounds read low. B-score at 10 µM. 64,000 tested, 3.4% active;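 active means calcium fluorescence response, raw or row-and-column corrected B-score, differing from the plate sample mean either way at a set confidence level, mostly lower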
M1 ag – activates the M1 muscarinic receptor. 64,000 tested, 3% active. CHO-M1 cells, Fluo-4 calcium fluorescence, agonist mode; active compounds read high. B-score at 10 µM;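 active means fluorescence rise, raw or as B-score row- and column-corrected plate score, outside the 99.7% band of its plate's samples, either direction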
DAT uptake mod – changed human dopamine transporter uptake under cocaine IC80 | Q01959 | LLC-PK1 hDAT cells, [14C]-dopamine uptake with cocaine IC80; actives deviate in either direction | B-score at 10 µM | 110,000 tested, 1.3% active;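 active means Z score or B-score, a plate-position-corrected score, falls beyond the plate's 99.7% confidence bounds, in either direction; inactive means both scores lie inside the 99.7% bounds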
Target sequence (Q01959 whole entry, looked up): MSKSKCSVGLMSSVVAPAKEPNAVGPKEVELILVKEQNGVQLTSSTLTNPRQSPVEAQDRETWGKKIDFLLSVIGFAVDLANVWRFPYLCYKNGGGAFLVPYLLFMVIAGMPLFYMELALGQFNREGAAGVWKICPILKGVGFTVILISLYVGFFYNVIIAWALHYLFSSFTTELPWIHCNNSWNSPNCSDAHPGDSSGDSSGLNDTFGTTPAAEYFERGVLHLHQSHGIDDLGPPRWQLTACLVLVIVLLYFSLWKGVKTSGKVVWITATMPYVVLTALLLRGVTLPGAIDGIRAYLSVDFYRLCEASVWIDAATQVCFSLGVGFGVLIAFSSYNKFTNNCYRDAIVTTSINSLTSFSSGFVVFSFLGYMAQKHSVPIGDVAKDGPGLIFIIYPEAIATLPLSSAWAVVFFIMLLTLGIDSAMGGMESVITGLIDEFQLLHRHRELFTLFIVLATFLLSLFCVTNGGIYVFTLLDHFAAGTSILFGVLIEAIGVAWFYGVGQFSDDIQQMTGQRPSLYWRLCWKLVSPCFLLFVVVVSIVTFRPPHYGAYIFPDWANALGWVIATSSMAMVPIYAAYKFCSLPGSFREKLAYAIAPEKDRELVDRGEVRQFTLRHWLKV
D1 allo mod – D1 dopamine receptor (human) allosteric modulation | HEK293 D1, CRE-luciferase, dopamine EC30 potentiation; actives deviate in either direction | B-score at 10 µM | 58,000 tested, 5.9% active;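 active means luminescence count or its row- and column-corrected plate score outside the 99.7% band of the plate's sample wells, on either side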
D1 mod confirm – D1 receptor (human) allosteric modulation, confirmed | shares compounds with D1 allo mod | HEK293 D1 CRE-luciferase, dopamine EC30 potentiation; active compounds read high | luminescence at 10 µM | 2,200 tested, 88% active | AID 642;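 active means luminescence in either of two replicates above the same-plate mean plus 3 SD of the low-dose dopamine control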
D1 no dopamine – secondary test of D1 modulators: activity without dopamine; shares compounds with D1 allo mod; HEK293 D1 CRE-luciferase, luminescence, no dopamine; active compounds read high; 1,900 tested, 0.8% active; luminescence at 10 µM; in the data active means luminescence above about 3900
Isoprot counter – counter-screen for D1 modulators: isoproterenol response in HEK293 cells; calls only at 10 µM; 2,200 tested, 63% active; AID 647; shares compounds with D1 allo mod; HEK293 D1 CRE-luciferase, isoproterenol EC30 counter-screen;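 active means luminescence in either replicate above plate mean of wells with a partly effective reference agonist dose plus 3 SD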;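 further: isoproterenol raises cAMP through native beta-adrenoceptor Gs so signal bypasses D1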
A number is an active result; n = inactive; x = no result shown; + = active, no number. A selection: hits, their analogues and other compounds. The true share with any hit is near 7.6%.

SMILES	Jurkat tox 60K	HEK293 NFkB inh	M1 antagonist	M1 ag	DAT uptake mod	D1 allo mod	D1 mod confirm	D1 no dopamine	Isoprot counter
O=C(c1cccc(F)c1)N1CCc2ccccc2C1	n	n	n	n	n	4.61	9556	12280	n
CCOC(=O)c1ccc(NC(=O)c2c(N)n(Cc3ccccc3)c(=O)[nH]c2=O)cc1	x	x	x	x	n	x	x	x	x
COC(=O)c1sc2ccccc2c1-n1cccc1C(=O)C(=O)Nc1ccc(C)cc1	x	x	x	x	n	x	x	x	x
CCOc1nc(-c2ccncc2)nc2ccccc12	x	x	n	n	n	13.3	14136	n	+
CC(C)(C)C(C(Oc1ccc(Cl)cc1)n1cncn1)n1nnnc1C(c1cccc(Cl)c1)N1CCCCC1 (stereo not drawn)	x	x	x	x	n	x	x	x	x
CCC(=O)NC(=S)Nc1ccc(S(=O)(=O)NC(C)C)cc1	x	x	x	x	n	x	x	x	x
c1ccc(CNc2nc3ccccc3n3cnnc23)nc1	n	n	n	n	n	9.23	13992	x	+
CC(=O)OC1C([N+]2(C)CCCCC2)C[C@H]2C3CC[C@H]4C[C@H](OC(C)=O)C([N+]5(C)CCCCC5)CC4(C)[C@H]3CCC12C (stereo partly drawn)	x	x	x	x	n	x	x	x	x
COc1cccc(NC(=O)Nc2cccs2)c1	n	n	n	n	n	n	x	x	x
O=C(Nc1cc(C(F)(F)F)ccc1Cl)C1CCN(c2nnc(-n3cccc3)s2)CC1	n	n	n	n	n	n	x	x	x
C/C=C/Cn1c(N2CCCCCC2)nc2c1c(=O)[nH]c(=O)n2C	n	n	n	n	x	15	16408	n	+
O=C1C(Cl)=C(NCC2CCCO2)C(=O)N1C1CCCCC1 (stereo not drawn)	n	n	n	n	n	4.4	8656	n	n
O=C1N/C(=N/c2ccccn2)SC1Cc1ccccc1 (stereo not drawn)	n	n	n	n	n	4.55	9704	n	n
COc1ccc(Cl)cc1C(=O)CSc1nnnn1C1CCCC1	n	n	n	n	n	2.8	6668	n	n
Cc1cc(C)n(-c2nc(C)nc(NCc3ccccc3)n2)n1	x	x	n	n	n	6.7	14476	n	+
CCCc1nc2ccccc2c2nc(N)nn12	n	n	n	n	n	27	19312	n	+
COc1ccc(Nc2nc(N3CCCC3)nc(N3CCOCC3)n2)cc1	x	x	x	x	n	x	x	x	x
O=c1c2c(-c3ccccc3)csc2nc2n1CCC2	n	n	n	n	n	n	x	x	x
O=C(COc1ccccc1)NCc1nnc(SCC(=O)Nc2nccs2)n1-c1ccccc1	n	n	n	n	n	3.88	n	n	n
CCOC(=O)CC(=O)CSc1nc(C)cc(C)c1C#N	x	x	x	x	n	x	x	x	x
Nc1nc2c3ccccc3nc(Cc3ccccc3)n2n1	n	n	n	n	n	16	11064	n	+
CCn1nccc1C(=O)Nc1cc(Cl)ccc1Cl	n	n	n	n	n	2.28	7456	n	+
Fc1cccc(Cl)c1-c1nnc2ccc(N3CCOCC3)nn12	n	n	n	n	n	15.7	10924	n	+
COC(=O)c1cccc(N2C(=O)C(Cl)=C(N3CCOCC3)C2=O)c1	n	n	n	n	n	4.73	5740	n	n
O=C(c1ccco1)n1nc(-c2ccco2)nc1SCc1ccccc1	x	x	x	x	n	x	x	x	x
CCCCc1c(O)c2ccccc2[nH]c1=O	n	n	n	n	n	n	x	x	x
Cc1nc(NS(=O)(=O)c2ccccc2)sc1NC(=O)OC(C)C	x	x	n	n	n	2.36	n	x	n
CCN(CC)C(=O)Oc1ccc2c(=O)c(-c3ccc(OC)cc3)coc2c1	n	n	n	n	n	x	x	x	x
CC(=O)c1cc2c(cc1NS(=O)(=O)c1ccc(C)cc1)OCO2	x	x	x	x	n	x	x	x	x
CCOC(=O)c1cccnc1SCC(=O)NCc1ccccc1	x	x	x	x	n	x	x	x	x
